For one series, the system named is SW480. Conditions: read-out: MTs IC50 ± SD SW480; Wnt/β-catenin hyperactive, 72 h; cited from earlier work.
Another series deals with HCT116. Conditions: read-out: MTs IC50 ± SD HCT116; Wnt/β-catenin hyperactive, 72 h; cited from earlier work.
Another series relates to MDA-MB-231. Conditions: read-out: MTs IC50 ± SD MDA-MB-231; Wnt/β-catenin hyperactive, 72 h; cited from earlier work.
For another series, the system named is A549. Conditions: read-out: MTs IC50 ± SD normal Wnt A549, 72 h; cited from earlier work.
In a further series the test system is MDA-MB-231 cells. Conditions: cited from earlier work.
A further series concerns β-catenin. Conditions: in words; cited from earlier work.
In a further series the test system is BCL9 HD2 domain. Conditions: in words; cited from earlier work.
Series [1] has as its system Axin2, LEF1, cyclin D1 mRNA in SW480 cells. Nature of the series: qPCR of Wnt target gene mRNA expression. The format is cell-based, human. Conditions: 24 h, in words.
Series [2] has as its system cyclin D1, c-myc, active β-catenin (ABC), total β-catenin in SW480 cells. The series can be described thus: Western blot of protein expression. Format: cell-based. Conditions: 24 h, in words.
The next series addresses T1, β-catenin/BCL9 PPI (Homo sapiens, UniProt P35222).
T1 sequence (P35222 1-781): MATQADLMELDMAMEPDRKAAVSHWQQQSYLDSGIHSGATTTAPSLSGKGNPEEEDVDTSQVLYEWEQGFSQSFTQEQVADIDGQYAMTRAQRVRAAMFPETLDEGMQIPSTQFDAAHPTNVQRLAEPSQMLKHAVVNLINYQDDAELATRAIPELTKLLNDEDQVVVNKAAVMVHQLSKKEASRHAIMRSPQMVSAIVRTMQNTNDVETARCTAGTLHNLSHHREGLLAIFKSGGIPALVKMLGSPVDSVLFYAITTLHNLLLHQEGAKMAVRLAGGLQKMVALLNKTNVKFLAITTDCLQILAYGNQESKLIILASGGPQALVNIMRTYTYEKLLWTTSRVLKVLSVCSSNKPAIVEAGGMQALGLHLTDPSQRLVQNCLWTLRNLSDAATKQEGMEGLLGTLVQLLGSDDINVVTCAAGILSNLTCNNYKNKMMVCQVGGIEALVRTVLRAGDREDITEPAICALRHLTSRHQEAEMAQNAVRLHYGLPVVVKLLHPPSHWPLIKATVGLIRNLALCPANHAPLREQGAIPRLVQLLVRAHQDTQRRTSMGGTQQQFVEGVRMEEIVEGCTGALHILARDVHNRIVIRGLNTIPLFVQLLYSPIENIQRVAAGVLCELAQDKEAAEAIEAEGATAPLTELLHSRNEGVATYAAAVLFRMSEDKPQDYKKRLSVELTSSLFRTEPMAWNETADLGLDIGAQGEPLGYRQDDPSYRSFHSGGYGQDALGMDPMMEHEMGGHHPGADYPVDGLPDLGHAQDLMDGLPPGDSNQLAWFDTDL
The series can be described thus: AlphaScreen competitive inhibition assay, β-catenin/BCL9 PPI. Format: binding. Conditions: in words. (In general: Alpha assays give light when donor and acceptor beads are brought close together.)

The next series deals with T2, β-catenin/E-cadherin PPI (Homo sapiens, UniProt P35222).
T2 sequence (P35222 1-781): T1 sequence (P35222 1-781)
Nature of the series: AlphaScreen selectivity assay, β-catenin/E-cadherin PPI. Format: binding. Conditions: for selectivity of BCL9/cadherin: ratio of Ki β-catenin/E-cadherin over Ki β-catenin/BCL9.

The next series concerns SW480 cells. Nature of the series: LDH release cytotoxicity assay. The format is cell-based. Conditions: 4 h incubation, in words. In a few lines: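 SW480 cells were seeded at 2 × 10^4 cells/well, held overnight at 37 °C, then exposed to various concentrations of test compound for 4 h. The culture supernatant was reacted with the commercial LDH kit reagents and read at 490 nm. Percent cytotoxicity was calculated from experimental, background and maximum LDH release. Run in triplicate.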

Series [3] relates to FOPFlash luciferase reporter (three mutant Tcf4 binding sites) in β-catenin activated HEK293 cells. Nature of the series: FOPFlash luciferase reporter assay. The format is cell-based. Conditions: in words; for effect on FOPFlash luciferase reporter activity: β-catenin activated HEK293 cells. In general terms: A reporter such as luciferase makes a cellular process visible.
The next series concerns HCT116 cells. Nature of the series: Cell-bound. The format is in vitro ADME. Conditions: 5 mL DMEM with 10% FBS.
For series [4], the system named is full-length β-catenin/full-length BCL9 PPI in HCT116 cell lysates. Nature of the series: Co-IP in cell lysates. Format: cell-based. Conditions: 4 h incubation with HCT116 cell lysates, in words.
Series [5] relates to β-catenin/BCL9 PPI in HCT116 cells. The series can be described thus: Co-IP in whole cells. Format: cell-based. Conditions: 24 h, in words.
The next series has as its target BCL9 (Homo sapiens) (UniProt O00512). Conditions: cited from earlier work.

Here are results for six compounds from paper PMC7787347 (Journal of medicinal chemistry, 2018).

“Also recorded” adds a separate entry of the source.

By IC50 is commonly meant the concentration that inhibits the measured activity by half. The term Ki denotes the dissociation constant of the complex between target and ligand, obtained from inhibition or displacement. Read a high Ki as weaker binding. In general, Kd refers to the free concentration of one partner at which half of the binding sites on the other are occupied at equilibrium, for simple one-to-one binding.

Sequence of BCL9 (Homo sapiens) (O00512 whole entry): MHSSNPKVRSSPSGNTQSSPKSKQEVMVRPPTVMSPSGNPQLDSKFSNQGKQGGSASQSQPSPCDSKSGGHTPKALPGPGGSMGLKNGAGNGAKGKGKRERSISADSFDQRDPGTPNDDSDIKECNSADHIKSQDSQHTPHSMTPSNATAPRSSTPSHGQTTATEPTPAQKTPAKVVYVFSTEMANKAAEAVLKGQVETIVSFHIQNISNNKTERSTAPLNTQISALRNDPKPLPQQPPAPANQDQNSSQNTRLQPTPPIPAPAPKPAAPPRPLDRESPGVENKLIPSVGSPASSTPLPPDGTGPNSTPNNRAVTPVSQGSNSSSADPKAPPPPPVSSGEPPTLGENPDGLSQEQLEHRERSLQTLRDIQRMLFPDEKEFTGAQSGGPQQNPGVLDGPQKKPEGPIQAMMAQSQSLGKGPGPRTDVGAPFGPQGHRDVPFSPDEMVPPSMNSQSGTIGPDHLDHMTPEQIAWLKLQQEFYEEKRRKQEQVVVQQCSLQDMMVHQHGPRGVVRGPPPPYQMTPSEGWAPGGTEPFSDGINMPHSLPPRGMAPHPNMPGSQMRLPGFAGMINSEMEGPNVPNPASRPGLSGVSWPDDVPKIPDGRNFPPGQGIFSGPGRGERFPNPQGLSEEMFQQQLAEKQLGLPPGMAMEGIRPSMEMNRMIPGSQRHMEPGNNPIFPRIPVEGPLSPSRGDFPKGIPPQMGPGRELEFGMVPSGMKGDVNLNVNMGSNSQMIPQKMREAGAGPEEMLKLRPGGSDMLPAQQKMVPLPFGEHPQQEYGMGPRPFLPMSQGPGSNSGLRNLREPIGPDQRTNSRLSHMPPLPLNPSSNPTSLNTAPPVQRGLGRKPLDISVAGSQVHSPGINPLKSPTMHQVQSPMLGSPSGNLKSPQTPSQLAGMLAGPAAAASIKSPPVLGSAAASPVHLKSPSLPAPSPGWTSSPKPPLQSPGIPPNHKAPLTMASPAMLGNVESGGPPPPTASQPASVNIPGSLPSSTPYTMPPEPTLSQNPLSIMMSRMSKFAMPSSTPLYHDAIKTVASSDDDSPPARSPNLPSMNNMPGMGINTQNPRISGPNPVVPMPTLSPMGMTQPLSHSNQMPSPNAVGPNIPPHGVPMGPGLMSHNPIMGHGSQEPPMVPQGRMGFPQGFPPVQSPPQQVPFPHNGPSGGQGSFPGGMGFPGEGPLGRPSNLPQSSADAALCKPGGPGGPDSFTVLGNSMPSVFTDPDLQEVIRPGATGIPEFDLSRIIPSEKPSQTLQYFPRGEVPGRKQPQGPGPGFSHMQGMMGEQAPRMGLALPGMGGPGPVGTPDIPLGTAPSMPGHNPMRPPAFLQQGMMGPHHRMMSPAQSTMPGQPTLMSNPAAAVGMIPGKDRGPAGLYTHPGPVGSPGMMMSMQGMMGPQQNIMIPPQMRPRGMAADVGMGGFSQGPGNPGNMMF

As to `Cl.Cl.O=C(Nc1ccc(O[C@H]2CCNC2)c(-c2ccc(F)cc2)c1)c1ccc(O[C@H]2CCNC2)c(-c2ccc(F)c(F)c2)c1` [Compound 1], the IC50 in the series with SW480 is 3.5 ± 0.32 µM; in the series with HCT116 it was 3.1 ± 0.83 µM; with MDA-MB-231, 2.3 ± 0.25 µM; in the series on A549, 8.8 ± 0.62 µM. Besides, in the series with MDA-MB-231 cells (6 h incubation at 4 °C, 5 mL DMEM with 10% FBS), the “cell-bound concentration at 4 °C” value was 1 nmol/million MDA-MB-231 cells. In the series with MDA-MB-231 cells (6 h incubation, 5 mL DMEM with 10% FBS, input concentration 2 μM), the “cell-bound concentration at 37 °C” value was 6.7 nmol/million MDA-MB-231 cells. In addition, the “amount bound with the cell membrane by the nonspecific manner” value in the series with MDA-MB-231 cells (MDA-MB-231 cells) is 15%. For the same compound, the “binding with β-catenin in ITC” value in the series with β-catenin was “bind with β-catenin”. Besides, the “binding with BCL9 HD2 domain in ITC” value with BCL9 HD2 domain was “not the BCL9 HD2 domain”.

Regarding `Cl.Cl.O=C(Nc1ccc(O[C@H]2CCNC2)c(-c2ccc(F)cc2)c1)c1ccc(O[C@H]2CCNC2)c(-c2ccc3ccsc3c2)c1` [Compound 3, 3-(Benzo[b]thiophen-6-yl)-N-(4′-fluoro-6-(((S)-pyrrolidin-3-yl)-oxy)-[1,1′-biphenyl]-3-yl)-4-(((S)-pyrrolidin-3-yl)oxy)benzamide Dihydrochloride], in series [1], the “mRNA expression of Wnt target genes Axin2, cyclin D1 and LEF1” value was “dose-dependently inhibited”; the “mRNA expression of house-keeper gene HPRT” value is “did not inhibit”. Moreover, in series [2], the “level of E-cadherin-bound β-catenin (total β-catenin)” value was “no effect”; the “level of the active form of β-catenin (ABC)” value is recorded as “inhibit the level of the active form of β-catenin (ABC)”; the “protein expression levels of cyclin D1 and c-myc” value was “significantly decreased”.

For the compound `Cl.Cl.O=C(Nc1ccc(O[C@H]2CCNC2)c(-c2cccc(-c3nn[nH]n3)c2)c1)c1ccc(O[C@H]2CCNC2)c(-c2ccc(F)c(F)c2)c1` [Compound 27, 3′,4′-Difluoro-6-((S)-pyrrolidin-3-yloxy)-N-(6-((S)-pyrrolidin-3-yloxy)-3′-(2H-tetrazol-5-yl)-[1,1′-biphenyl]-3-yl)-[1,1′-biphenyl]-3-carboxamide Dihydrochloride], the “AlphaScreen biochemical inhibitory activity compared with 1” value at β-catenin/BCL9 PPI is on record as “comparable with that of 1”.

Regarding `Cl.Cl.O=C(Nc1ccc(O[C@@H]2CCNC2)c(-c2cccc(-c3nn[nH]n3)c2)c1)c1ccc(O[C@H]2CCNC2)c(-c2ccc(F)c(F)c2)c1` [Compound 29, 3′,4′-Difluoro-6-(((S)-pyrrolidin-3-yl)oxy)-N-(6-(((R)-pyrrolidin-3-yl)oxy)-3′-(2H-tetrazol-5-yl)-[1,1′-biphenyl]-3-yl)-[1,1′-biphenyl]-3-carboxamide Dihydrochloride], at β-catenin/E-cadherin PPI, the inhibitory constant (Ki) was greater than 915 µM and the “selectivity of BCL9/cadherin” value is greater than 1900 fold. In addition, in the series with SW480 cells, the “cytotoxicity in LDH release assay” value was “did not exhibit cytotoxicity; also recorded: did not show cytotoxicity”. The “effect on FOPFlash luciferase reporter activity up to 200 μM” value in series [3] (up to the concentration of 200 μM) is recorded as “no effect”. Besides, the “effect on FOPFlash luciferase reporter activity” value in [3] was “specific for the Wnt/β-catenin signaling pathway”. The “cell-bound concentration at 4 °C” value in the series on HCT116 cells (6 h incubation at 4 °C) is listed as 5.1 nmol/million HCT116 cells. Also, in the series with HCT116 cells (6 h incubation, input concentration 50 μM), the “cell-bound concentration at 37 °C” value was 6.6 nmol/million HCT116 cells. Moreover, in series [1], the “mRNA expression of Wnt target genes Axin2, cyclin D1 and LEF1” value is “dose-dependently inhibited”; the “mRNA expression of house-keeper gene HPRT” value is “did not inhibit”. Further, in series [2], the “level of E-cadherin-bound β-catenin (total β-catenin)” value is listed as “no effect”; the “level of the active form of β-catenin (ABC)” value was “inhibit the level of the active form of β-catenin (ABC)”; the “protein expression levels of cyclin D1 and c-myc” value is “significantly decreased”. Moreover, the “disruption of full-length β-catenin/full-length BCL9 PPI” value in series [4] is recorded as “dose-dependently disrupt”. The “disruption of β-catenin/BCL9 PPI in cells” value in series [5] is listed as “inhibited the β-catenin/BCL9 PPI in a dose-dependent manner”.

Turning to `Cl.Cl.O=C(Nc1ccc(O[C@@H]2CCNC2)c(-c2cccc(-c3nn[nH]n3)c2)c1)c1ccc(O[C@H]2CCNC2)c(-c2ccc3ccsc3c2)c1` [Compound 30, (R)-3-((5-(3-(Benzo[b]thiophen-6-yl)-4-(((S)-pyrrolidin-1-ium-3-yl)oxy)benzamido)-3′-(2H-tetrazol-5-yl)-[1,1′-biphenyl]-2-yl)oxy)-pyrrolidin-1-ium Chloride], the “AlphaScreen biochemical inhibitory activity compared with 1” value on β-catenin/BCL9 PPI is “comparable with that of 1”. For the same compound, on β-catenin/E-cadherin PPI, the Ki is greater than 915 µM and the “selectivity of BCL9/cadherin” value is reported as greater than 570 fold. Also, the “effect on FOPFlash luciferase reporter activity” value in [3] is “specific for the Wnt/β-catenin signaling pathway”.

With β-catenin (from UniProt P35222), the Kd in the series with BCL9 (Homo sapiens) is 0.47 µM.
